ChEMBL document CHEMBL3352604, “Development of novel azabenzofuran TRPA1 antagonists as in vivo tools” (Bioorg Med Chem Lett, 2014)
Converted amounts (≈) assume the structure as drawn. The source made the active and inactive calls. The calls are words filed in the database; no cut-off is given here.

Tests used:
[1] = molecular target: T1, Transient receptor potential cation channel subfamily A member 1 (Rattus norvegicus, UniProt Q6RI86); assay: Antagonist activity at rat TRPA1 assessed as inhibition of AITC-induced calcium uptake by [45Ca2+] fluorimetry assay
T1 sequence (Q6RI86 whole entry): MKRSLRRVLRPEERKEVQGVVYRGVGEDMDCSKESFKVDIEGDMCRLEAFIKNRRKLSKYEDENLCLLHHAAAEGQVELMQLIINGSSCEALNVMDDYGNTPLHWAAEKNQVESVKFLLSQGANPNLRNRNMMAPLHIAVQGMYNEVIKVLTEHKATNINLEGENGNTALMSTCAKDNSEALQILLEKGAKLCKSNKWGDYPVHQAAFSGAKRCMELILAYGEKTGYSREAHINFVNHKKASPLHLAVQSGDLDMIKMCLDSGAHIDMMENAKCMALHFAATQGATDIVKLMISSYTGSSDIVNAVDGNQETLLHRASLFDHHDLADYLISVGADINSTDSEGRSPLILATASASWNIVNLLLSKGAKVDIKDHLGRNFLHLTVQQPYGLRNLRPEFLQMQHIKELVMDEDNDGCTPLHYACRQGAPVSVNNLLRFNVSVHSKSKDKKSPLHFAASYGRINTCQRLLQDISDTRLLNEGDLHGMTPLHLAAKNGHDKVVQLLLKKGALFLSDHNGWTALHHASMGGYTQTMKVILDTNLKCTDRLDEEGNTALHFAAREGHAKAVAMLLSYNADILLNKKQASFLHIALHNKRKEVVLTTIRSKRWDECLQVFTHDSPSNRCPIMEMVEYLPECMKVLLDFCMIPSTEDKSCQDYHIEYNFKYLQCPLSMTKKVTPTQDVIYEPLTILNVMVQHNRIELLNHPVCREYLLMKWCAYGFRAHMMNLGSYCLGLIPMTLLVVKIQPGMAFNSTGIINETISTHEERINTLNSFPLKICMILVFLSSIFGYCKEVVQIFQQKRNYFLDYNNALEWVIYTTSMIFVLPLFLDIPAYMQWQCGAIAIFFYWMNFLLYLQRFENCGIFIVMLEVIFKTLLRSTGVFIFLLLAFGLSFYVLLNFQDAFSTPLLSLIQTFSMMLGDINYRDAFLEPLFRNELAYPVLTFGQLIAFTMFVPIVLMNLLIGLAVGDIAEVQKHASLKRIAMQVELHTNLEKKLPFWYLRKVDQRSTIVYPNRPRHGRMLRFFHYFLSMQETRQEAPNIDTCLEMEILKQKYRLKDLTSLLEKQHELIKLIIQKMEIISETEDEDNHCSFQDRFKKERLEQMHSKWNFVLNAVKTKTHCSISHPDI
In short: (§1)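 Antagonism read by 45Ca2+ fluorimetry in cells expressing rat or human TRPA1. IC50 determined. Where no IC50 was obtained, % inhibition was measured at a single 2 μM point.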

[2] = molecular target: T2, Transient receptor potential cation channel subfamily A member 1 (Homo sapiens, UniProt O75762); assay: Antagonist activity at human TRPA1 assessed as inhibition of AITC-induced calcium uptake by [45Ca2+] fluorimetry assay; in short: as §1
T2 sequence (O75762 whole entry): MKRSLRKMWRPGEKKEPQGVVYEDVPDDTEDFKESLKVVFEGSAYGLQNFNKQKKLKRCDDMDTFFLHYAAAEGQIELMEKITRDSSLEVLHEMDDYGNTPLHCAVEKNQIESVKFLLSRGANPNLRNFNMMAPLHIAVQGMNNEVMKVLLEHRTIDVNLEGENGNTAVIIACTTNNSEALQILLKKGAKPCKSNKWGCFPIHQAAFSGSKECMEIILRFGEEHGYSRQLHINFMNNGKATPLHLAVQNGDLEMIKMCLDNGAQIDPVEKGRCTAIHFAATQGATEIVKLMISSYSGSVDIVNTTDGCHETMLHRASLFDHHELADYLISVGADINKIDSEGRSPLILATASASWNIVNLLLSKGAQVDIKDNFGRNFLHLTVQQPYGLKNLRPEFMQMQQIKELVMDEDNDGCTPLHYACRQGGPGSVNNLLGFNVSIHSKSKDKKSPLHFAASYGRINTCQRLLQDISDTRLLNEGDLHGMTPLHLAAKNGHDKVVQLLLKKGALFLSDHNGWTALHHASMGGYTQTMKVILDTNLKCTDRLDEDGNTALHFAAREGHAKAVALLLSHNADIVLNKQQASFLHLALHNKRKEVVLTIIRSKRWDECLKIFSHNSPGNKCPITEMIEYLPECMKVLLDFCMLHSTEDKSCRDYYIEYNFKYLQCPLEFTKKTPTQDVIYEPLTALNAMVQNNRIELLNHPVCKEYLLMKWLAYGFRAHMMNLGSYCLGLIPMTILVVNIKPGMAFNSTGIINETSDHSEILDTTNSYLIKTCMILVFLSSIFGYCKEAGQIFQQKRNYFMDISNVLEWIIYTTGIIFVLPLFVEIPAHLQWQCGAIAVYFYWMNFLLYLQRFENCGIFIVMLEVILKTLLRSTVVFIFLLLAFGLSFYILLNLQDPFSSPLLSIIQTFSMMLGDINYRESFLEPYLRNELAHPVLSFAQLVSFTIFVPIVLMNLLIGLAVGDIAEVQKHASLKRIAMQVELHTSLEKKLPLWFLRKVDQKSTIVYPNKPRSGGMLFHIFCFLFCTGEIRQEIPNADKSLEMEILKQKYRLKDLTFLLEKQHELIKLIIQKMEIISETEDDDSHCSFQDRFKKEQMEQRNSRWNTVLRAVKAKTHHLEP

[3] = molecular target: T1, Transient receptor potential cation channel subfamily A member 1; assay: Agonist activity at rat TRPA1 by [45Ca2+] fluorimetry assay
[4] = molecular target: T2, Transient receptor potential cation channel subfamily A member 1; assay: Agonist activity at human TRPA1 by [45Ca2+] fluorimetry assay
[5] = Solubility in 0.01 N HCl solution in water; type: physicochemical
In short: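 Solubility measured in 0.01 N hydrogen chloride solution in water.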

[6] = Solubility in PBS buffer at pH 7.4; type: physicochemical
In short: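 Solubility measured in phosphate buffered saline, pH 7.4.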

[7] = Solubility in fasted state simulated intestinal fluid at pH 6.8; type: ADME
[8] = Clearance in human liver microsomes; type: ADME; conditions: read-out: CLH
[9] = Clearance in rat liver microsomes; type: ADME; conditions: read-out: CLH
[10] = Fraction unbound in rat plasma by equilibrium dialysis method; type: ADME, cell-free
[11] = Clearance in Sprague-Dawley rat at 0.5 mg/kg, iv; type: ADME, organism-based; parameters: dose 0.5 mg/kg, route intravenous; conditions: in vivo
In short: (§2)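 Male Sprague-Dawley rats (n = 3) given 0.5 mg/kg iv in DMSO.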

Rattus norvegicus [12] = assay: Unbound clearance in Sprague-Dawley rat at 0.5 mg/kg, iv; type: ADME, organism-based; parameters: dose 0.5 mg/kg, route intravenous; conditions: in vivo; in short: as §2
[13] = Volume of distribution at steady state in Sprague-Dawley rat at 0.5 mg/kg, iv; type: ADME, organism-based; parameters: dose 0.5 mg/kg, route intravenous; conditions: in vivo, read-out: Vdss; in short: as §2
[14] = Half life in Sprague-Dawley rat at 0.5 mg/kg, iv; type: ADME, organism-based; parameters: dose 0.5 mg/kg, route intravenous; conditions: in vivo; in short: as §2
Rattus norvegicus [15] = assay: fCmax in fasted Sprague-Dawley rat at 10 mg/kg, po; type: ADME, organism-based; parameters: dose 10 mg/kg, route oral; conditions: in vivo
In short: (§3)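 Male Sprague-Dawley rats (n = 3) dosed po in 2% HPMC, 1% Tween 80 in H2O, pH 2.2 with MSA. Animals fasted during the PK study.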

[16] = Oral bioavailability in fasted Sprague-Dawley rat at 10 mg/kg; type: ADME, organism-based; conditions: in vivo; in short: as §3
Rattus norvegicus [17] = assay: fCmax in fasted Sprague-Dawley rat at 30 mg/kg, po; type: ADME, organism-based; parameters: dose 30 mg/kg, route oral; conditions: in vivo; in short: as §3
[18] = Oral bioavailability in fasted Sprague-Dawley rat at 30 mg/kg; type: ADME, organism-based; conditions: in vivo; in short: as §3
Rattus norvegicus [19] = assay: fCmax in fed Sprague-Dawley rat at 100 mg/kg, po; type: ADME, organism-based; parameters: dose 100 mg/kg, route oral; conditions: in vivo
In short: (§4)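 Male Sprague-Dawley rats (n = 3) dosed po at 100 mg/kg in 2% HPMC, 1% Tween 80 in H2O, pH 2.2 with MSA. Animals fed during the PK study.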

[20] = Oral bioavailability in fed Sprague-Dawley rat at 100 mg/kg; type: ADME, organism-based; conditions: in vivo; in short: as §4
[21] = Ratio of fCmax in fed Sprague-Dawley rat at 100 mg/kg, po to IC50 for antagonist activity at rat TRPA1 by [45Ca2+] fluorimetry assay
In short: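 Male Sprague-Dawley rats (n = 3), fed, were given an oral dose in 2% HPMC, 1% Tween 80 in water, adjusted to pH 2.2 with MSA. The unbound Cmax from this PK study was divided by the rat TRPA1 IC50. That IC50 came from a 45Ca2+ fluorimetry antagonism assay in cells expressing rat TRPA1.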

Plasma [22] = assay: Unbound plasma concentration in Harlan Sprague-Dawley rat model of AITC-induced flinching at 10 mg/kg, po after 1 hr; type: ADME, organism-based; parameters: dose 10 mg/kg, route oral; conditions: in vivo
In short: (§5)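 Male Harlan Sprague-Dawley rats dosed orally in 2% HPMC/1% Tween-80, with a 0.1% AITC paw challenge at 1 h. Unbound plasma concentration determined with n=8, 6 and 8 for the 10, 30 and 100 mg/kg doses respectively.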

Plasma [23] = assay: Unbound plasma concentration in Harlan Sprague-Dawley rat model of AITC-induced flinching at 30 mg/kg, po after 1 hr; type: ADME, organism-based; parameters: dose 30 mg/kg, route oral; conditions: in vivo; in short: as §5
Plasma [24] = assay: Unbound plasma concentration in Harlan Sprague-Dawley rat model of AITC-induced flinching at 100 mg/kg, po after 1 hr; type: ADME, organism-based; parameters: dose 100 mg/kg, route oral; conditions: in vivo; in short: as §5
[25] = Ratio of unbound plasma concentration in Harlan Sprague-Dawley rat model of AITC-induced flinching at 10 mg/kg, po after 1 hr to IC50 for antagonist activity at rat TRPA1 by [45Ca2+] fluorimetry assay; type: organism-based; parameters: dose 10 mg/kg, route oral; conditions: in vivo
In short: (§6)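 Male Harlan Sprague-Dawley rats were dosed orally in 2% HPMC/1% Tween-80. After 1 h, 0.1% AITC was injected into the left ventral hind paw. Unbound plasma concentration was measured (n=8 at 10 and 100 mg/kg, n=6 at 30 mg/kg) and divided by the rat TRPA1 IC50. That IC50 came from a 45Ca2+ fluorimetry antagonism assay in cells expressing rat TRPA1.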

[26] = Ratio of unbound plasma concentration in Harlan Sprague-Dawley rat model of AITC-induced flinching at 30 mg/kg, po after 1 hr to IC50 for antagonist activity at rat TRPA1 by [45Ca2+] fluorimetry assay; type: organism-based; parameters: dose 30 mg/kg, route oral; conditions: in vivo; in short: as §6
[27] = Ratio of unbound plasma concentration in Harlan Sprague-Dawley rat model of AITC-induced flinching at 100 mg/kg, po after 1 hr to IC50 for antagonist activity at rat TRPA1 by [45Ca2+] fluorimetry assay; type: organism-based; parameters: dose 100 mg/kg, route oral; conditions: in vivo; in short: as §6
Rattus norvegicus [28] = assay: Effect on open filed activity in Harlan Sprague-Dawley rat model of AITC-induced flinching at 30 to 100 mg/kg, po; type: organism-based; parameters: dose 30-100 mg/kg, route oral; conditions: in vivo
Rattus norvegicus [29] = organism: Rattus norvegicus; conditions: Harlan Sprague-Dawley, 30 to 100 mg/kg
[30] = molecular target: Transient receptor potential cation channel subfamily A member 1 (Rattus norvegicus) (UniProt Q6RI86); assay: Antagonist activity at rat TRPA1 assessed as inhibition of AITC-induced calcium uptake at 2 uM by [45Ca2+] fluorimetry assay
Transient receptor potential cation channel subfamily A member 1 (Rattus norvegicus), sequence (Q6RI86 whole entry): as the sequence (Q6RI86 whole entry) above
In short: (§7)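 45Ca2+ uptake fluorimetry in cells expressing rat or human TRPA1, run in parallel for both species. The value is single-point percent inhibition at 2 µM test compound, reported when no IC50 was obtained. Compounds were also run without agonist to check for channel agonism.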

[31] = molecular target: T2, Transient receptor potential cation channel subfamily A member 1; assay: Antagonist activity at human TRPA1 assessed as inhibition of AITC-induced calcium uptake at 2 uM by [45Ca2+] fluorimetry assay; in short: as §7
Rattus norvegicus [32] = organism: Rattus norvegicus; conditions: Harlan Sprague-Dawley, 100 mg/kg

Row | Structure (SMILES) | IC50 [1] | IC50 [2] | EC50 [3] | EC50 [4] | solubility [5] | solubility [6] | solubility [7] | microsomal CLint [8] | microsomal CLint [9] | other results
1 | COCCCOc1cncc(C2NC(=S)NC3=C2C(=O)c2ccccc23)c1 (centres undefined) | 530 nM | 1200 nM | > 40000 nM | > 40000 nM | 120 µg/mL (≈ 315 µM) | 2.8 µg/mL (≈ 7.34 µM) | 14 µg/mL (≈ 36.7 µM) | 90 µL/min/mg | 200 µL/min/mg | –
2 | COCCCOc1cc(C2NC(=S)NC3=C2C(=O)c2ccccc23)ccn1 (centres undefined) | > 40000 nM | > 40000 nM | > 40000 nM | > 40000 nM | 22 µg/mL (≈ 57.7 µM) | – | – | 82 µL/min/mg | 350 µL/min/mg | –
3 | COCCCOc1cccc([C@H]2NC(=S)Nc3c2oc2ncccc32)c1 | 45 nM | 170 nM | > 40000 nM | > 40000 nM | 28 µg/mL (≈ 75.8 µM) | 21 µg/mL (≈ 56.8 µM) | 46 µg/mL (≈ 125 µM) | 30 µL/min/mg | 90 µL/min/mg | fraction unbound [10]: 0.085; clearance [11]: 50 mL/min/kg; CL free (Rattus norvegicus [12]): 600 mL/min/kg; Vd [13]: 4 L/kg; half-life [14]: 1.2 h; fCmax (Rattus norvegicus [17]): 0.082 µM; bioavailability [18]: 13%; fCmax (Rattus norvegicus [19]): 0.612 µM; bioavailability [20]: 79%; Ratio [21]: 14; Cp(f) (Plasma [22]): 48 nM; Cp(f) (Plasma [23]): 220 nM; Cp(f) (Plasma [24]): 740 nM; Ratio [25]: 1; Ratio [26]: 5; Ratio [27]: 16; Activity (Rattus norvegicus [28]): Non-toxic; inhibition (Rattus norvegicus [29]): Active
4 | COCCCOc1ccnc(C2NC(=S)NC3=C2C(=O)c2ccccc23)c1 (centres undefined) | > 2000 nM | > 2000 nM | > 40000 nM | > 40000 nM | 500 µg/mL (≈ 1310 µM) | 62 µg/mL (≈ 163 µM) | 39 µg/mL (≈ 102 µM) | 43 µL/min/mg | 220 µL/min/mg | inhibition [30]: 0%; inhibition [31]: 1%
5 | COCCCOc1cccc(C2NC(=S)NC3=C2C(=O)c2ccccc23)n1 (centres undefined) | 1000 nM | 970 nM | > 40000 nM | > 40000 nM | 17 µg/mL (≈ 44.6 µM) | 36 µg/mL (≈ 94.4 µM) | 35 µg/mL (≈ 91.8 µM) | 160 µL/min/mg | 230 µL/min/mg | –
6 | COCCCOc1cccc([C@@H]2NC(=S)Nc3c2oc2ncccc32)c1 | – | > 40000 nM | – | – | – | – | – | – | – | Cp(f) (Plasma [24]): 370 nM; inhibition (Rattus norvegicus [32]): inactive

The remaining compounds from weak to strong by IC50 [2], led by results:

Row | IC50 [1] | IC50 [2] | EC50 [3] | EC50 [4] | solubility [5] | solubility [6] | solubility [7] | microsomal CLint [8] | microsomal CLint [9] | Structure (SMILES) | other results
7 | 1300 nM | 940 nM | > 40000 nM | > 40000 nM | 200 µg/mL (≈ 515 µM) | 15 µg/mL (≈ 38.6 µM) | 21 µg/mL (≈ 54.1 µM) | 100 µL/min/mg | 40 µL/min/mg | S=C1Nc2c(oc3ncccc23)C(c2cccc(OCc3cccnc3)c2)N1 (centres undefined) | –
8 | 360 nM | 710 nM | > 40000 nM | > 40000 nM | 140 µg/mL (≈ 350 µM) | 1 µg/mL (≈ 2.5 µM) | 15 µg/mL (≈ 37.5 µM) | 150 µL/min/mg | 250 µL/min/mg | O=C1C2=C(NC(=S)NC2c2cccc(OCc3cccnc3)c2)c2ccccc21 (centres undefined) | –
9 | 230 nM | 590 nM | > 40000 nM | > 40000 nM | 1 µg/mL (≈ 2.71 µM) | 1 µg/mL (≈ 2.71 µM) | 23 µg/mL (≈ 62.4 µM) | 90 µL/min/mg | 350 µL/min/mg | COCCCOc1cccc([C@H]2NC(=S)Nc3c2oc2ccccc32)c1 | –
10 | 230 nM | 300 nM | > 40000 nM | > 40000 nM | 1 µg/mL (≈ 2.5 µM) | 10 µg/mL (≈ 25 µM) | 200 µg/mL (≈ 501 µM) | 180 µL/min/mg | 310 µL/min/mg | O=C1C2=C(NC(=S)NC2c2cccc(OCc3ccccn3)c2)c2ccccc21 (centres undefined) | –
11 | 140 nM | 200 nM | > 40000 nM | > 40000 nM | 14 µg/mL (≈ 36.2 µM) | 17 µg/mL (≈ 44 µM) | 66 µg/mL (≈ 171 µM) | 70 µL/min/mg | 140 µL/min/mg | COCCCOc1cccc(C2NC(=S)Nc3c2oc2c(F)cccc32)c1 (centres undefined) | –
12 | 28 nM | 30 nM | > 40000 nM | > 40000 nM | 1 µg/mL (≈ 2.63 µM) | 10 µg/mL (≈ 26.3 µM) | 23 µg/mL (≈ 60.5 µM) | – | – | COCCCOc1cccc(C2NC(=S)NC3=C2C(=O)c2ccccc23)c1 (racemic) | –
13 | 19 nM | 26 nM | > 40000 nM | > 40000 nM | 5 µg/mL (≈ 13.1 µM) | 4 µg/mL (≈ 10.5 µM) | 12 µg/mL (≈ 31.5 µM) | 150 µL/min/mg | 230 µL/min/mg | COCCCOc1cccc([C@H]2NC(=S)NC3=C2C(=O)c2ccccc23)c1 | fraction unbound [10]: 0.01; clearance [11]: 48.3 mL/min/kg; CL free (Rattus norvegicus [12]): 4830 mL/min/kg; Vd [13]: 4.7 L/kg; half-life [14]: 2.1 h; fCmax (Rattus norvegicus [15]): 0.005 µM; bioavailability [16]: 10%
